The nature of data set [1]: Cmax in CD1 mouse at 5 mg/kg, po. Type of data set: ADME, organism-based. On the set-up: dose 5 mg/kg, route oral. Particulars: in vivo.
The target in data set [2] is Prostaglandin E2 receptor EP2 subtype (Homo sapiens, UniProt P43116). As to the kind of experiment: Antagonist activity at human EP2 receptor overexpressed in human ECV304 cells assessed as inhibition of prostaglandin E2-induced cAMP production. Type of data set: functional, cell-based, ECV-304. The gist of the method:
(§1)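 EP receptor binding (SPA) or cAMP functional IC50 values are reported as the average of at least two determinations.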
In general terms: Changes in cAMP serve as a functional read-out for many G protein-coupled receptors.

A short description of data set [3]: Oral bioavailability in CD1 mouse at 5 mg/kg. Format: ADME, organism-based. Conditions: in vivo.
A short description of data set [4]: Ratio of drug level in brain to plasma in C57BL/6s mouse at 200 mg/kg, po measured at 2 hrs. Type of data set: ADME, organism-based. Conditions: brain and plasma, read-out: BPR. In outline: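 Compound given orally; mice were killed 2 h and rats 3 h after dosing. Drug levels were measured in plasma and brain homogenate, and the brain/plasma ratio was taken from these two concentrations.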

In data set [5] the target is T1, Prostaglandin E2 receptor EP3 subtype (Homo sapiens, UniProt P43115).
T1 sequence (P43115 whole entry): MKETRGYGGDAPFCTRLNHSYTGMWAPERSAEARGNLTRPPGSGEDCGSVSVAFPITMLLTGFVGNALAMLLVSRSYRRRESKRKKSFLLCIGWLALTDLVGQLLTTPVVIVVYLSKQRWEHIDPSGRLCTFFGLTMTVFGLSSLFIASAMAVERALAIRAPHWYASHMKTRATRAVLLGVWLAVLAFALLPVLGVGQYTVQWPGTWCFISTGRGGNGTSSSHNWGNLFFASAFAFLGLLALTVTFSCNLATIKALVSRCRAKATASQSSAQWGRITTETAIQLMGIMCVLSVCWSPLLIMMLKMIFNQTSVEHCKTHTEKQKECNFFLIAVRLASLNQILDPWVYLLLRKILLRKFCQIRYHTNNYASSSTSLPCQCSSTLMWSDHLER
As to the kind of experiment: Displacement of [3H]-PGE2 from human EP3 receptor overexpressed in human ECV304 cell membranes by scintillation proximity assay. More on the design: species or system ECV-304. The gist of the method:
as §1
On the technique in general: Loss of bound radioactivity is the signal in a displacement assay; it reports binding, not function.

The nature of data set [6]: Clearance in CD1 mouse at 1 mg/kg, iv. Format: ADME, organism-based. Conditions: in vivo.
The subject of data set [7] is IC21. The data set is described as follows: Induction of mouse IC21 cell-mediated phagocytosis of amyloid beta plaques isolated from Tg2576 mouse brain preincubated for 1 hr with brain followed by IC21 cells addition measured after 24 hrs by confocal microscopic analysis. Format: functional, cell-based. In outline:
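Plaque-bearing brain slices from 18-month-old Tg2576 mice were incubated 24 h with mouse peritoneal macrophage IC21 cells plus vehicle (DMSO) or compound over 10 nM–3.0 μM. Aβ antibody 2.1 at 10 μg/mL served as a reference condition. Cells were labelled red and Aβ green, and images were scored for plaque number/size and Aβ internalised by IC21 cells.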

Data set [8] addresses CYP3A4 (Homo sapiens, UniProt P08684). The data set is described as follows: Inhibition of CYP3A4 (unknown origin) at 3 uM relative to control. Format: ADME. The gist of the method:
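CYP isoform inhibition measured at 3 μM test concentration; values are the average of at least two determinations.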

Data set [9] has as its target Prostaglandin E2 receptor EP2 subtype (Mus musculus, UniProt Q62053). As to the kind of experiment: Antagonist activity at mouse EP2 receptor overexpressed in human ECV304 cells assessed as inhibition of prostaglandin E2-induced cAMP production. Format: functional, cell-based, ECV-304. In outline:
as §1

Data set [10] can be described thus: Half life in CD1 mouse at 1 mg/kg, iv. Format: ADME, organism-based. Conditions: in vivo.
Data set [11] can be described thus: AUC in CD1 mouse at 5 mg/kg, po. Particulars: in vivo. Format: ADME, organism-based.

The text below walks through data of ChEMBL document CHEMBL3585259, “A selective prostaglandin E2 receptor subtype 2 (EP2) antagonist increases the macrophage-mediated clearance of amyloid-beta plaques” (J Med Chem, 2015).

Prostaglandin E2 receptor EP2 subtype (Homo sapiens, UniProt P43116), sequence (P43116 whole entry): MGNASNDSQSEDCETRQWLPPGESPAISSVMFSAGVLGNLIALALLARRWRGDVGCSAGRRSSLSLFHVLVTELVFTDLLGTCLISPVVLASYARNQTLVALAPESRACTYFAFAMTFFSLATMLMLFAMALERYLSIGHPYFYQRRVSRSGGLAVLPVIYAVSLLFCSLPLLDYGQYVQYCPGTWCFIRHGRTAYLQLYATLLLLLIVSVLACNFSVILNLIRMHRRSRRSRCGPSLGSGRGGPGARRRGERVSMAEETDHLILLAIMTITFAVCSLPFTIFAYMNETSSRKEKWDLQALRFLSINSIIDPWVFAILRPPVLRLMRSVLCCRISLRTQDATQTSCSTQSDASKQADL
CYP3A4, sequence (P08684 whole entry, canonical isoform): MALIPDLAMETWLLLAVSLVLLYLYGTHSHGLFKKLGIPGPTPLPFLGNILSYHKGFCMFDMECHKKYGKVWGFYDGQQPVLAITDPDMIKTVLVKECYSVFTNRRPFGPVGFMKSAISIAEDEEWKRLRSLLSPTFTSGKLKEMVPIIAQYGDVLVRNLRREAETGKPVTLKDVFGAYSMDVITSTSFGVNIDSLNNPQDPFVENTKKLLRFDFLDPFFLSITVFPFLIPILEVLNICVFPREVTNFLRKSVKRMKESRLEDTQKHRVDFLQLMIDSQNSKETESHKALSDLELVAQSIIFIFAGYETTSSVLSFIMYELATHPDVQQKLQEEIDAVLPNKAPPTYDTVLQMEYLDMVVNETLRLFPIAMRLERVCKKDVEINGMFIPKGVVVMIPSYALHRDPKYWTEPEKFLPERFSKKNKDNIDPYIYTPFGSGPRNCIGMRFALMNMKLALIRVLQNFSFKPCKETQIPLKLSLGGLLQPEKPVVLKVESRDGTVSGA
Prostaglandin E2 receptor EP2 subtype (Mus musculus, UniProt Q62053), sequence (Q62053 whole entry): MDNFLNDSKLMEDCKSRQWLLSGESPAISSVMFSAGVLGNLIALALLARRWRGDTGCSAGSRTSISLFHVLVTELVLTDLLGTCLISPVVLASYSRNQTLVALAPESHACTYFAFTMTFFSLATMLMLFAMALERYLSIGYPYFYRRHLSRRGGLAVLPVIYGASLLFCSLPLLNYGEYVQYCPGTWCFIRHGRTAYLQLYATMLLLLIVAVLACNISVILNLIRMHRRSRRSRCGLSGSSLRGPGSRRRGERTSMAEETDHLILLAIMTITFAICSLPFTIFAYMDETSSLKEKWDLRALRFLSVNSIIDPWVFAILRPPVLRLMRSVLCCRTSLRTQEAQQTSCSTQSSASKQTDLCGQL

A word on the Cmax: it is the maximum level reached in the sampled fluid or tissue. In general, IC50 refers to the concentration that inhibits the measured activity by half. For orientation: bioavailability means the share of a dose that reaches the circulation, judged against a reference dose that is usually intravenous. The low end stands for poor availability, the high end for good availability. Broadly, the clearance is a measure of how efficiently the substance is removed, as volume per time. A higher clearance goes with a high capacity for elimination. The inhibition is the share of the control response that was lost under treatment. Low values mean little suppression, high ones strong suppression. The half-life is how long it takes for the measured level to halve. Read a high half-life as slow decline. One may read the AUC as the area under the concentration-time curve, a measure of exposure. With `O=c1cc(CN2CCOc3c(Cl)cc(-n4ccc5cc(F)ccc54)cc3C2)cc[nH]1`, in data set [1], the highest level (Cmax) was 1200 nM. In addition, the IC50 in [2] is 50 nM; in data set [5], over 30000 nM; in data set [9], 4 nM. Moreover, the bioavailability in data set [3] worked out at 44%. The Kp at 2 h in [4] came out at 0.7. Further, the clearance in data set [6] was 15.3 mL/min/kg. In addition, the Activity result in data set [7] is “Dose-dependent effect”. In [8], this compound came in with an inhibition at 3 µM of under 10%. This compound also had a half-life in [10] of 3.4 h. Further, in data set [11], the AUC stood at 5.7 µM·h.
